Measured values reported in ChEMBL document CHEMBL3232820, “Improved total synthesis and biological evaluation of potent apratoxin S4 based anticancer agents with differential stability and further enhanced activity” (J Med Chem, 2014).
Calls of active or inactive are those of the source. The calls are words filed in the database; no cut-off is given here.

How the values were obtained:
HCT-116 [1] = experiment: Antiproliferative activity against human HCT116 cells after 48 hrs by MTT assay; format: functional, cell-based; conditions: HCT-116, 48 h
[2] = Half life in CD1 mouse liver microsomes at 1 uM by HPLC-MS analysis in presence of NADPH; format: ADME
[3] = target: T1, Vascular endothelial growth factor A, long form (Homo sapiens, UniProt P15692); experiment: Inhibition of VEGF-A production in human HCT116 cells after 12 hrs by alphaLISA assay; format: cell-based, HCT-116
T1 sequence (P15692 whole entry): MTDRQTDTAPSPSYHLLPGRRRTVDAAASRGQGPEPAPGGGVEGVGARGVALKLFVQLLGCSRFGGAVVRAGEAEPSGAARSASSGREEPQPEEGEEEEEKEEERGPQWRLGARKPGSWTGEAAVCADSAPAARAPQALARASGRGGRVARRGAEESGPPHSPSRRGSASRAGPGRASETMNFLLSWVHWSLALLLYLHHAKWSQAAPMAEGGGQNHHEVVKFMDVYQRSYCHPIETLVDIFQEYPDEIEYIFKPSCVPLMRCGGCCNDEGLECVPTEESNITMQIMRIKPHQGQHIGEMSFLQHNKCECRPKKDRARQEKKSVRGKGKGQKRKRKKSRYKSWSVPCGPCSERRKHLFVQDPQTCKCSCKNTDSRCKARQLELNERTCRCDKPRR

Liver [4] = experiment: Metabolic stability in CD1 mouse liver microsomes assessed as compound remaining at 1 uM after 3 mins by HPLC-MS analysis; format: ADME; conditions: 0.05 h
Procedure, shortened: (§1)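 Pooled female CD1 mouse liver microsomes, 0.5 mg/mL protein final, in 100 mM phosphate pH 7.4 at 37 °C; compound 1 μM final, with or without NADPH-regenerating system; 3 min to 2 h; quenched with ethyl acetate, harmine internal standard; HPLC-MS (MRM); % remaining versus t0 peak-area ratio; triplicate.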

HCT-116 [5] = experiment: Metabolic stability in human HCT116 cells at 25 ug/ml up to 24 hrs by HPLC-MS analysis; format: ADME, cell-based; conditions: hct-116, 24 h
Procedure, shortened: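 HCT116 lysate diluted in 25 mM Tris-HCl pH 8.0 to 0.7 mg/mL protein, 100 μL; incubated with compound (10 μL of 25 μg/mL) 0.25 min to 24 h; ethyl acetate extraction with harmine; HPLC-MS (MRM); remaining amount from calibration curve.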

Liver [6] = experiment: Metabolic stability in CD1 mouse liver microsomes assessed as compound remaining at 1 uM after 30 mins by HPLC-MS analysis; format: ADME; conditions: 0.5 h; procedure, shortened: as §1
Liver [7] = experiment: Metabolic stability in CD1 mouse liver microsomes assessed as compound remaining at 1 uM after 5 mins by HPLC-MS analysis; format: ADME; procedure, shortened: as §1
Liver [8] = experiment: Metabolic stability in CD1 mouse liver microsomes assessed as compound remaining at 1 uM after 60 mins by HPLC-MS analysis in presence of NADPH; format: ADME; conditions: 1 h; procedure, shortened: as §1
Liver [9] = experiment: Metabolic stability in CD1 mouse liver microsomes assessed as compound remaining at 1 uM after 5 mins by HPLC-MS analysis in presence of NADPH; format: ADME; procedure, shortened: as §1
Liver [10] = experiment: Metabolic stability in CD1 mouse liver microsomes assessed as compound remaining at 1 uM after 15 mins by HPLC-MS analysis; format: ADME; conditions: 0.25 h; procedure, shortened: as §1
Liver [11] = experiment: Metabolic stability in CD1 mouse liver microsomes assessed as compound remaining at 1 uM after 60 mins by HPLC-MS analysis; format: ADME; conditions: 1 h; procedure, shortened: as §1
[12] = Half life in phosphate buffer at 25 ug/ml at pH 7.4 by HPLC-MS analysis; format: physicochemical
Procedure, shortened: (§2)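 Compound (10 μL of 25 μg/mL) spiked into 100 μL of 100 mM phosphate buffer, pH 4.88 or pH 7.4, incubated 0.25 min to 24 h; ethyl acetate extraction with harmine internal standard; HPLC-MS (MRM); remaining amount from calibration curve.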

Liver [13] = experiment: Metabolic stability in CD1 mouse liver microsomes assessed as compound remaining at 1 uM after 30 mins by HPLC-MS analysis in presence of NADPH; format: ADME; conditions: 0.5 h; procedure, shortened: as §1
HCT-116 [14] = experiment: Downregulation of human MET protein expression in HCT116 cells up to 10 uM after 24 hrs by Western blotting analysis; format: functional, cell-based
Procedure, shortened: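 HCT116 cells seeded 4×10^5/well, treated next day with a concentration series (solvent control 1% EtOH) for 24 h; whole-cell lysates, equal protein by BCA, 4–12% SDS-PAGE, PVDF transfer, anti-Met immunoblot with chemiluminescent detection.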

Liver [15] = experiment: Metabolic stability in CD1 mouse liver microsomes assessed as compound remaining at 1 uM after 120 mins by HPLC-MS analysis in presence of NADPH; format: ADME; conditions: 2 h; procedure, shortened: as §1
Liver [16] = experiment: Metabolic stability in CD1 mouse liver microsomes assessed as compound remaining at 1 uM after 120 mins by HPLC-MS analysis; format: ADME; conditions: 2 h; procedure, shortened: as §1
Liver [17] = experiment: Metabolic stability in CD1 mouse liver microsomes assessed as compound remaining at 1 uM after 3 mins by HPLC-MS analysis in presence of NADPH; format: ADME; conditions: 0.05 h; procedure, shortened: as §1
Plasma = experiment: Metabolic stability in mouse plasma at 25 ug/ml up to 24 hrs by HPLC-MS analysis; format: ADME, cell-free
Procedure, shortened: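 Compound (10 μL of 25 μg/mL) added to 100 μL mouse serum, incubated 0.25 min to 24 h; ethyl acetate plus harmine quench/extraction, dried, reconstituted in acetonitrile; HPLC-MS (MRM); remaining amount from calibration curve.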

[18] = Half life in phosphate buffer at 25 ug/ml at pH 4.88 by HPLC-MS analysis; format: physicochemical; procedure, shortened: as §2
Liver [19] = experiment: Metabolic stability in CD1 mouse liver microsomes assessed as compound remaining at 1 uM after 15 mins by HPLC-MS analysis in presence of NADPH; format: ADME; conditions: 0.25 h; procedure, shortened: as §1
HCT-116 [20] = experiment: Antitumor activity against human HCT116 cells xenografted in ip dosed nu/nu mouse assessed as tumor growth inhibition administered for 16 days; format: functional, organism-based
Procedure, shortened: (§3)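 Female nu/nu mice, 3–5 weeks old; 1×10^6 HCT116 cells in saline injected sc in left rear flank; daily ip 0.1 or 0.25 mg/kg (2 or 5 μg/mouse) or DMSO vehicle, 16 days; n = 7 treated, 6 vehicle; caliper volumes daily (W²×L×0.5); tumours starting above 100 mm³ excluded.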

HCT-116 [21] = experiment: Antitumor activity against human HCT116 cells xenografted in nu/nu mouse assessed as tumor growth inhibition at 0.1 mg/kg, ip for 16 days relative to control; format: functional; conditions: HCT-116, ip, 384 h, route intraperitoneal, read-out: TGI; procedure, shortened: as §3
Mus musculus [22] = experiment: Toxicity in nu/nu mouse xenografted with human HCT116 cells assessed as abnormal behavior at 0.1 to 0.25 mg/kg, ip for 16 days; format: organism-based, HCT-116; design: dose 0.1-0.25 mg/kg, route intraperitoneal; conditions: in vivo, 384 h
HCT-116 [23] = experiment: Downregulation of VEGFR2 protein expression in human HCT116 cells xenografted in nu/nu mouse at 0.25 mg/kg, ip for 16 days by immunoblotting analysis; format: functional, organism-based; design: dose 0.25 mg/kg
Procedure, shortened: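 Xenograft tumours harvested at the end of the daily ip efficacy study in nu/nu mice bearing sc HCT116 tumours were analysed by immunoblotting with anti-VEGFR2 antibody.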

Mus musculus [24] = experiment: Toxicity in nu/nu mouse xenografted with human HCT116 cells assessed as body weight loss at 0.1 to 0.25 mg/kg, ip for 16 days; format: organism-based, HCT-116; design: dose 0.1-0.25 mg/kg, route intraperitoneal; conditions: in vivo, 384 h

Compound | IC50 (HCT-116 [1]) | half-life at 1 µM [2] | IC50 [3] | Stability (Liver [4]) | Stability (HCT-116 [5]) | Stability (Liver [6]) | Stability (Liver [7]) | Stability (Liver [8]) | Stability (Liver [9]) | Stability (Liver [10]) | Stability (Liver [11]) | half-life at 25 ug/ml [12] | Stability (Liver [13]) | Activity (HCT-116 [14]) | Stability (Liver [15]) | Stability (Liver [16]) | Stability (Liver [17]) | Stability (Plasma) | half-life at 25 ug/ml [18] | Stability (Liver [19]) | other results
CC[C@H](C)[C@H]1C(=O)N2CCC[C@H]2C(=O)O[C@H](C(C)(C)C)C[C@@H](C)C[C@H](O)[C@H](C)C2=N[C@H](CCC(=O)N[C@@H](Cc3ccc(OC)cc3)C(=O)N(C)[C@@H](C)C(=O)N1C)CS2 | 0.69 nM | < 5 min | 0.12 nM | 83.1% | Stable | 56.05% | 71.4% | 6.06% | 17.8% | 45.25% | 48.45% | > 24 h | 3.73% | Active | 5.63% | 56.25% | 51.4% | Stable | > 24 h | 3.55% | 
CC[C@H](C)[C@H]1C(=O)N2CCC[C@H]2C(=O)O[C@H](C(C)(C)C)C[C@@H](C)C[C@H](O)[C@H](C)C2=N[C@@H](CCC(=O)N[C@@H](Cc3ccc(OC)cc3)C(=O)N(C)[C@@H](C)C(=O)N1C)CS2 [APRATOXIN S4] | 1.43 nM | < 5 min | 0.32 nM | 87.05% | Stable | 73.85% | 70.8% | 10% | 32.2% | 87.2% | 87.1% | > 24 h | 9.58% | Active | 6.02% | 55.25% | 39.55% | Stable | > 24 h | 10.07% | 
CC[C@H](C)[C@H]1C(=O)N2CCC[C@H]2C(=O)O[C@H](C(C)(C)C)C[C@@H](C)C[C@H](O)C(C)(C)C2=N[C@@H](CCC(=O)N[C@@H](Cc3ccc(OC)cc3)C(=O)N(C)[C@@H](C)C(=O)N1C)CS2 | 1.99 nM | < 5 min | 0.47 nM | 74.1% | Stable | 74.75% | 77.45% | 3.55% | 17.3% | 63.45% | 81.25% | > 24 h | 4.83% | Active | 5.01% | 70.05% | 37.2% | Stable | > 24 h | 8.28% | TGI (HCT-116 [20]): Dose-dependent effect; inhibition in vivo at 0.1 mg/kg (HCT-116 [21]): 50%; Activity (Mus musculus [22]): Non-toxic; Activity (HCT-116 [23]): Active; Activity (Mus musculus [24]): Non-toxic
CC[C@H](C)[C@H]1C(=O)N2CCC[C@H]2C(=O)O[C@H](C(C)(C)C)C[C@@H](C)C[C@H](O)CC2=N[C@@H](CCC(=O)N[C@@H](Cc3ccc(OC)cc3)C(=O)N(C)[C@@H](C)C(=O)N1C)CS2 | 1.25 nM | < 5 min | 0.3 nM | 66.6% | Stable | 54.8% | 60.5% | 5.41% | 18.7% | 76.55% | 54.5% | > 24 h | 6.1% | Active | 4.3% | 53.85% | 54.95% | Stable | > 24 h | 52.4% | 
